Positions of bridges follow the written chain, without caps; N, C: chain ends. Non-standard residues stand in square brackets, D forms with d. Residues, ends and D or L forms follow the SMILES beside them. Bip(2'-Et-4'-OMe) = CCc1cc(OC)ccc1-c1ccc(C[C@H](N)C(=O)O)cc1; Bip(2'-Me) = Cc1ccccc1-c1ccc(C[C@H](N)C(=O)O)cc1; αMePhe(2,6-F2) = C[C@](N)(Cc1c(F)cccc1F)C(=O)O; Tyr(3-I) = N[C@@H](Cc1ccc(O)c(I)c1)C(=O)O; αMePhe(2-F) = C[C@](N)(Cc1ccccc1F)C(=O)O; hhPhe = N[C@@H](CCCc1ccccc1)C(=O)O; Aad = N[C@@H](CCCC(=O)O)C(=O)O; Aib = CC(C)(N)C(=O)O
Assays:
[1] = biological target: T1, Glucagon-like peptide 1 receptor (Homo sapiens, UniProt P43220); assay: Displacement of [125I]-18 from human GLP-1R expressed in CHO cell membranes incubated for 120 mins by scintillation counting based radioligand binding assay
T1 sequence (P43220 whole entry): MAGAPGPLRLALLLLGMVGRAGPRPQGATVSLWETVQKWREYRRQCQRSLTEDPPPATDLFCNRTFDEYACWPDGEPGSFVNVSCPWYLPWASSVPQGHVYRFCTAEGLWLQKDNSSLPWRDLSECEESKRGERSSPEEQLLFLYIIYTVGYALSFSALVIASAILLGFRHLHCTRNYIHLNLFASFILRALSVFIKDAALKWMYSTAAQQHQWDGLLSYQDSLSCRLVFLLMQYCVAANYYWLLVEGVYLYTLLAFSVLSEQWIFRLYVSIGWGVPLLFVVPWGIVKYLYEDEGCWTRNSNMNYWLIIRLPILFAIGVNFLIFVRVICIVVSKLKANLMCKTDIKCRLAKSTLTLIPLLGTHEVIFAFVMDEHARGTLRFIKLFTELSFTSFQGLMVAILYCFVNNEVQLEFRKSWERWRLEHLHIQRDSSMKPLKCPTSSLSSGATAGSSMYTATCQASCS

[2] = biological target: T1, Glucagon-like peptide 1 receptor; assay: Agonist activity at human GLP-1R expressed in CHO cells assessed as cAMP accumulation incubated for 30 mins; type: functional, cell-based
In short: (§1)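 CHO cells stably expressing human GLP-1R, grown in DMEM/F12 with GlutaMAX, PenStrep and Geneticin, were lifted and resuspended in HBSS with 5.56 mM glucose, 0.1% BSA, 0.5 mM IBMX, 5 mM HEPES (final). 1000 cells/well were exposed to compound (10 μM to 100 fM) for 30 min at room temperature. After lysis with tracer/ULight reagents (2 h, room temperature), cAMP was read by LANCE Ultra TR-FRET. Values are geometric means with standard error.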

[3] = biological target: T1, Glucagon-like peptide 1 receptor; assay: Agonist activity at human GLP-1R expressed in CHO cells assessed as cAMP accumulation incubated for 30 mins relative to GLP1; type: functional, cell-based
In short: as §1

[4] = biological target: T1, Glucagon-like peptide 1 receptor; assay: Ratio of Ki for displacement of [125I]-18 from human GLP-1R expressed in CHO cell membranes by scintillation counting based radioligand binding assay to EC50 for Agonist activity at human GLP-1R expressed in CHO cells assessed as cAMP accumulation

| SMILES | Ki [1] | EC50 [2] | Activity [3] | Ratio [4] |
| --- | --- | --- | --- | --- |
| CCc1cc(OC)ccc1-c1ccc(C[C@H](NC(=O)[C@H](CC(=O)O)NC(=O)[C@H](CO)NC(=O)[C@@H](NC(=O)[C@](C)(Cc2ccccc2F)NC(=O)[C@H]2CSSCC[C@H](NC(=O)[C@@H](N)Cc3cnc[nH]3)C(=O)N[C@@H](CCC(=O)O)C(=O)NCC(=O)N2)[C@@H](C)O)C(=O)N[C@@H](CCCc2ccccc2)C(N)=O)cc1 | > 8000 nM | 730 nM | > 85% | – |
| CCc1cc(OC)ccc1-c1ccc(C[C@H](NC(=O)[C@@H]2CCCC(=O)NCCCC[C@H](NC(=O)CNC(=O)[C@H](CCC(=O)O)NC(=O)C(C)(C)NC(=O)[C@@H](N)Cc3cnc[nH]3)C(=O)N[C@@](C)(Cc3ccccc3F)C(=O)N[C@@H]([C@@H](C)O)C(=O)N[C@@H](CO)C(=O)N2)C(=O)N[C@@H](CCCc2ccccc2)C(N)=O)cc1 (H-H[Aib]EGK[αMePhe(2-F)]TS[Aad][Bip(2'-Et-4'-OMe)][hhPhe]-NH2; lactam 5-9) | 300 nM | 95 nM | > 85% | – |
| CCc1cc(OC)ccc1-c1ccc(C[C@H](NC(=O)[C@H](CC(=O)O)NC(=O)[C@H](CO)NC(=O)[C@@H](NC(=O)[C@](C)(Cc2ccccc2F)NC(=O)[C@@H]2CSSC[C@H](NC(=O)[C@@H](N)Cc3cnc[nH]3)C(=O)N[C@@H](CCC(=O)O)C(=O)NCC(=O)N2)[C@@H](C)O)C(=O)N[C@@H](CCCc2ccccc2)C(N)=O)cc1 | > 3100 nM | 670 nM | > 85% | – |
| CCc1cc(OC)ccc1-c1ccc(C[C@H](NC(=O)[C@H](CC(=O)O)NC(=O)[C@H](CO)NC(=O)[C@@H](NC(=O)[C@](C)(Cc2ccccc2F)NC(=O)[C@@H]2CCSSCC[C@@H](NC(=O)[C@@H](N)Cc3cnc[nH]3)C(=O)N[C@@H](CCC(=O)O)C(=O)NCC(=O)N2)[C@@H](C)O)C(=O)N[C@@H](CCCc2ccccc2)C(N)=O)cc1 | 1700 nM | 200 nM | > 85% | – |
| CCc1cc(OC)ccc1-c1ccc(C[C@H](NC(=O)[C@@H]2CCCCNC(=O)C[C@H](NC(=O)CNC(=O)[C@H](CCC(=O)O)NC(=O)C(C)(C)NC(=O)[C@@H](N)Cc3cnc[nH]3)C(=O)N[C@@](C)(Cc3ccccc3F)C(=O)N[C@@H]([C@@H](C)O)C(=O)N[C@@H](CO)C(=O)N2)C(=O)N[C@@H](CCCc2ccccc2)C(N)=O)cc1 (H-H[Aib]EGD[αMePhe(2-F)]TSK[Bip(2'-Et-4'-OMe)][hhPhe]-NH2; lactam 5-9) | 1200 nM | 320 nM | > 85% | – |
| CCc1cc(OC)ccc1-c1ccc(C[C@H](NC(=O)[C@@H]2CCCCNC(=O)CC[C@H](NC(=O)CNC(=O)[C@H](CCC(=O)O)NC(=O)C(C)(C)NC(=O)[C@@H](N)Cc3cnc[nH]3)C(=O)N[C@@](C)(Cc3ccccc3F)C(=O)N[C@@H]([C@@H](C)O)C(=O)N[C@@H](CO)C(=O)N2)C(=O)N[C@@H](CCCc2ccccc2)C(N)=O)cc1 (H-H[Aib]EGE[αMePhe(2-F)]TSK[Bip(2'-Et-4'-OMe)][hhPhe]-NH2; lactam 5-9) | 320 nM | 430 nM | > 85% | – |
| CCc1cc(OC)ccc1-c1ccc(C[C@H](NC(=O)[C@@H]2CC(=O)NCCCC[C@H](NC(=O)CNC(=O)[C@H](CCC(=O)O)NC(=O)C(C)(C)NC(=O)[C@@H](N)Cc3cnc[nH]3)C(=O)N[C@@](C)(Cc3ccccc3F)C(=O)N[C@@H]([C@@H](C)O)C(=O)N[C@@H](CO)C(=O)N2)C(=O)N[C@@H](CCCc2ccccc2)C(N)=O)cc1 (H-H[Aib]EGK[αMePhe(2-F)]TSD[Bip(2'-Et-4'-OMe)][hhPhe]-NH2; lactam 5-9) | 59 nM | 68 nM | > 85% | – |
| CCc1cc(OC)ccc1-c1ccc(C[C@H](NC(=O)[C@H](CC(=O)O)NC(=O)[C@H](CO)NC(=O)[C@@H](NC(=O)[C@](C)(Cc2ccccc2F)NC(=O)[C@@H](NC(=O)CNC(=O)[C@H](CCC(=O)O)NC(=O)C(C)(C)NC(=O)[C@@H](N)Cc2cnc[nH]2)[C@@H](C)O)[C@@H](C)O)C(=O)N[C@@H](CCCc2ccccc2)C(N)=O)cc1 (H-H[Aib]EGT[αMePhe(2-F)]TSD[Bip(2'-Et-4'-OMe)][hhPhe]-NH2) | 0.57 nM | 0.12 nM | > 85% | 3.5 |
| CCc1cc(OC)ccc1-c1ccc(C[C@H](NC(=O)[C@H](CC(=O)O)NC(=O)[C@H](CO)NC(=O)[C@@H](NC(=O)[C@](C)(Cc2ccccc2F)NC(=O)[C@@H]2CCSSCC[C@H](NC(=O)[C@@H](N)Cc3cnc[nH]3)C(=O)N[C@@H](CCC(=O)O)C(=O)NCC(=O)N2)[C@@H](C)O)C(=O)N[C@@H](CCCc2ccccc2)C(N)=O)cc1 | 3000 nM | 390 nM | > 85% | – |
| CCc1cc(OC)ccc1-c1ccc(C[C@H](NC(=O)[C@H](CC(=O)O)NC(=O)[C@H](CO)NC(=O)[C@@H](NC(=O)[C@](C)(Cc2ccccc2F)NC(=O)[C@H]2CCSSCC[C@@H](NC(=O)[C@@H](N)Cc3cnc[nH]3)C(=O)N[C@@H](CCC(=O)O)C(=O)NCC(=O)N2)[C@@H](C)O)C(=O)N[C@@H](CCCc2ccccc2)C(N)=O)cc1 | 41 nM | 0.73 nM | > 85% | – |
| CCc1cc(OC)ccc1-c1ccc(C[C@H](NC(=O)[C@@H]2CCC(=O)NCCCC[C@H](NC(=O)CNC(=O)[C@H](CCC(=O)O)NC(=O)C(C)(C)NC(=O)[C@@H](N)Cc3cnc[nH]3)C(=O)N[C@@](C)(Cc3ccccc3F)C(=O)N[C@@H]([C@@H](C)O)C(=O)N[C@@H](CO)C(=O)N2)C(=O)N[C@@H](CCCc2ccccc2)C(N)=O)cc1 (H-H[Aib]EGK[αMePhe(2-F)]TSE[Bip(2'-Et-4'-OMe)][hhPhe]-NH2; lactam 5-9) | 17 nM | 10 nM | > 85% | – |
| CCc1cc(OC)ccc1-c1ccc(C[C@H](NC(=O)[C@H](CC(=O)O)NC(=O)[C@H](CO)NC(=O)[C@@H](NC(=O)[C@](C)(Cc2ccccc2F)NC(=O)[C@@H](NC(=O)CNC(=O)[C@H](CCC(=O)O)NC(=O)C(C)(C)NC(=O)[C@@H](N)Cc2cnc[nH]2)[C@@H](C)O)[C@@H](C)O)C(=O)N[C@@H](Cc2ccc(O)c(I)c2)C(N)=O)cc1 (H-H[Aib]EGT[αMePhe(2-F)]TSD[Bip(2'-Et-4'-OMe)][Tyr(3-I)]-NH2) | 6 nM | 0.045 nM | > 85% | – |
| CCc1cc(OC)ccc1-c1ccc(C[C@H](NC(=O)[C@H](CC(=O)O)NC(=O)[C@H](CO)NC(=O)[C@@H](NC(=O)[C@](C)(Cc2ccccc2F)NC(=O)[C@H]2CCSSC[C@H](NC(=O)[C@@H](N)Cc3cnc[nH]3)C(=O)N[C@@H](CCC(=O)O)C(=O)NCC(=O)N2)[C@@H](C)O)C(=O)N[C@@H](CCCc2ccccc2)C(N)=O)cc1 | 980 nM | 190 nM | > 85% | – |
| CCc1cc(OC)ccc1-c1ccc(C[C@H](NC(=O)[C@H](CC(=O)O)NC(=O)[C@H](CO)NC(=O)[C@@H](NC(=O)[C@](C)(Cc2ccccc2F)NC(=O)[C@H]2CSSCC[C@@H](NC(=O)[C@@H](N)Cc3cnc[nH]3)C(=O)N[C@@H](CCC(=O)O)C(=O)NCC(=O)N2)[C@@H](C)O)C(=O)N[C@@H](CCCc2ccccc2)C(N)=O)cc1 | 4800 nM | 110 nM | > 85% | 43 |
| CCc1cc(OC)ccc1-c1ccc(C[C@H](NC(=O)[C@H](CC(=O)O)NC(=O)[C@H](CO)NC(=O)[C@@H](NC(=O)[C@](C)(Cc2ccccc2F)NC(=O)[C@H]2CCSSCC[C@H](NC(=O)[C@@H](N)Cc3cnc[nH]3)C(=O)N[C@@H](CCC(=O)O)C(=O)NCC(=O)N2)[C@@H](C)O)C(=O)N[C@@H](CCCc2ccccc2)C(N)=O)cc1 | 130 nM | 1.8 nM | > 85% | – |
| CCc1cc(OC)ccc1-c1ccc(C[C@H](NC(=O)[C@H](CC(=O)O)NC(=O)[C@H](CO)NC(=O)[C@@H](NC(=O)[C@](C)(Cc2ccccc2F)NC(=O)[C@@H]2CSSC[C@@H](NC(=O)[C@@H](N)Cc3cnc[nH]3)C(=O)N[C@@H](CCC(=O)O)C(=O)NCC(=O)N2)[C@@H](C)O)C(=O)N[C@@H](CCCc2ccccc2)C(N)=O)cc1 | 2400 nM | 600 nM | > 85% | – |
| CCc1cc(OC)ccc1-c1ccc(C[C@H](NC(=O)[C@H](CC(=O)O)NC(=O)[C@H](CO)NC(=O)[C@@H](NC(=O)[C@](C)(Cc2ccccc2F)NC(=O)[C@H]2CCSSC[C@@H](NC(=O)[C@@H](N)Cc3cnc[nH]3)C(=O)N[C@@H](CCC(=O)O)C(=O)NCC(=O)N2)[C@@H](C)O)C(=O)N[C@@H](CCCc2ccccc2)C(N)=O)cc1 | 550 nM | 81 nM | > 85% | – |
| CCc1cc(OC)ccc1-c1ccc(C[C@H](NC(=O)[C@H](CC(=O)O)NC(=O)[C@H](CO)NC(=O)[C@@H](NC(=O)[C@](C)(Cc2c(F)cccc2F)NC(=O)[C@@H](NC(=O)CNC(=O)[C@H](CCC(=O)O)NC(=O)C(C)(C)NC(=O)[C@@H](N)Cc2cnc[nH]2)[C@@H](C)O)[C@@H](C)O)C(=O)N[C@@H](Cc2ccc(-c3ccccc3C)cc2)C(N)=O)cc1 (H-H[Aib]EGT[αMePhe(2,6-F2)]TSD[Bip(2'-Et-4'-OMe)][Bip(2'-Me)]-NH2) | 0.66 nM | 0.19 nM | > 85% | 3.5 |

From ChEMBL document CHEMBL3425455, “Short Hydrophobic Peptides with Cyclic Constraints Are Potent Glucagon-like Peptide-1 Receptor (GLP-1R) Agonists” (J Med Chem, 2015)
